Measurements as given in ChEMBL document CHEMBL1154079.

Assays:
[1] = molecular target: T1, Quinolone resistance protein NorA (Staphylococcus aureus) (UniProt P0A0J7); experiment: Inhibition of NorA efflux pump in Staphylococcus aureus 1199B assessed as reduction in MIC of ciprofloxacin by broth checkerboard method
T1 sequence (whole entry): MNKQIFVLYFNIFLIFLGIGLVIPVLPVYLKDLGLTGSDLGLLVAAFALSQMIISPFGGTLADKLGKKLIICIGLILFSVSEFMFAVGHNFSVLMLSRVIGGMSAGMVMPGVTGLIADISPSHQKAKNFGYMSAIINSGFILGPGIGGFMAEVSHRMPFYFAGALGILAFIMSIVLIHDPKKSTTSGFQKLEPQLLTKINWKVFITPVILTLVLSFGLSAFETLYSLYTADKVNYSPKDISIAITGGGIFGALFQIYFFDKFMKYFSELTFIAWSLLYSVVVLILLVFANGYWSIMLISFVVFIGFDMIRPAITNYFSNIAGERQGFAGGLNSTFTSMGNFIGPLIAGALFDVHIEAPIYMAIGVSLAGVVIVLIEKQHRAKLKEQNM

[2] = molecular target: T1, Quinolone resistance protein NorA (Staphylococcus aureus); experiment: Inhibition of NorA efflux pump in Staphylococcus aureus 1199B assessed as reduction of ciprofloxacin MIC after 24 hrs by broth checkerboard method
[3] = molecular target: T1, Quinolone resistance protein NorA (Staphylococcus aureus); experiment: Inhibition of NorA efflux pump in Staphylococcus aureus 1199B after 24 hrs by broth checkerboard method
[4] = molecular target: T1, Quinolone resistance protein NorA (Staphylococcus aureus); experiment: Inhibition of NorA efflux pump in Staphylococcus aureus 1199B assessed as potentiation of ciprofloxacin-induced antimicrobial activity after 24 hrs by broth checkerboard method
Method in brief: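 Potentiation factor was derived from 24 h, 37 °C checkerboard ciprofloxacin MICs against S. aureus 1199B in Mueller-Hinton broth. Each inhibitor-concentration column was weighted in ascending order: 10 for column 2 (50), adding 10 per column up to 70 for […] (0.8), so that activity at lower inhibitor concentrations counts more.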

Structure (SMILES) | MEC [1] [µg/mL] | fold change (FC) [2] | MIC [3] [mg/L] | PF [4] | logPF [4]
CC(C)CNC(=O)/C=C/C=C/c1ccc2c(c1)OCO2 | 25 | 2 | > 100 | 60 | 1.78
CC(C)NC(=O)/C=C/C=C/c1ccc2c(c1)OCO2 | 50 | 0 | > 100 |  | 
O=C(/C=C/C=C/c1ccc2c(c1)OCO2)N1CCCCC1 | 25 |  | > 100 | 60 | 1.78
N#Cc1ccc(NC(=O)/C=C/C=C/c2ccc3c(c2)OCO3)cc1 | 25 | 2 | > 100 | 60 | 1.78
O=C(/C=C/C=C/c1ccc2c(c1)OCO2)Nc1ccc(NC(=O)c2ccccc2)cc1 | 3.12 | 2 | > 100 | 300 | 2.48
CCN(CC)C(=O)/C=C/C=C/c1ccc2c(c1)OCO2 | 25 | 2 | > 100 | 60 | 1.78
O=C(/C=C/C=C/c1ccc2c(c1)OCO2)NCC(O)c1ccccc1 (stereo not drawn) | 50 | 4 | > 100 | 140 | 2.15
CCC(CO)NC(=O)/C=C/C=C/c1ccc2c(c1)OCO2 (stereo not drawn) | 50 | 0 | > 100 |  | 
CCC(CC)NC(=O)/C=C/C=C/c1ccc2c(c1)OCO2 |  | 2 |  | 60 | 1.78
O=C(CCCCc1ccc2c(c1)OCO2)N1CCCCC1 | 50 | 2 | > 100 | 20 | 1.3
N#Cc1cccc(NC(=O)/C=C/C=C/c2ccc3c(c2)OCO3)c1 | 50 | 8 | > 100 | 660 | 2.82
CC(O)CCNC(=O)/C=C/C=C/c1ccc2c(c1)OCO2 (stereo not drawn) | 25 | 2 | > 100 | 60 | 1.78
CC(=O)Nc1ccccc1NC(=O)/C=C/C=C/c1ccc2c(c1)OCO2 | 25 | 4 | > 100 | 260 | 2.42
O=C(/C=C/C=C/c1ccc2c(c1)OCO2)Nc1cccc(CO)c1 | 25 | 2 | > 100 | 60 | 1.78

The remaining lines, values ahead:

MEC [1] [µg/mL] | fold change (FC) [2] | MIC [3] [mg/L] | PF [4] | logPF [4] | Structure (SMILES)
50 | 0 | > 100 |  |  | O=C(/C=C/C=C/c1ccc2c(c1)OCO2)N1CCOCC1
50 | 4 | > 100 | 140 | 2.15 | O=C(/C=C/C=C/c1ccc2c(c1)OCO2)Nc1ccccc1
25 | 2 | > 100 | 60 | 1.78 | NC(=O)c1ccc(NC(=O)/C=C/C=C/c2ccc3c(c2)OCO3)cc1
12.5 | 4 | > 100 | 320 | 2.51 | CC(=O)Nc1cccc(NC(=O)/C=C/C=C/c2ccc3c(c2)OCO3)c1
50 | 0 | > 100 |  |  | O=C(O)/C=C/C=C/c1ccc2c(c1)OCO2
50 | 2 | > 100 | 20 | 1.3 | CC(=O)Nc1ccccc1NC(=O)CCCCc1ccc2c(c1)OCO2
25 | 2 | > 100 | 60 | 1.78 | CN1CCN(C(=O)/C=C/C=C/c2ccc3c(c2)OCO3)CC1
3.12 | 2 | > 100 | 300 | 2.48 | O=C(/C=C/C=C/c1ccc2c(c1)OCO2)Nc1ccc2ncsc2c1
25 | 4 | > 100 | 260 | 2.42 | CC(=O)Nc1ccc(NC(=O)/C=C/C=C/c2ccc3c(c2)OCO3)cc1
3.12 | 2 | > 100 | 360 | 2.56 | O=C(/C=C/C=C/c1ccc2c(c1)OCO2)Nc1ccc(C(=O)Nc2ccccc2)cc1
6.25 | 2 | > 100 | 200 | 2.3 | O=C(/C=C/C=C/c1ccc2c(c1)OCO2)Nc1nc2ccccc2s1
50 | 2 | > 100 | 20 | 1.3 | CCN(CC)C(=O)CCCCc1ccc2c(c1)OCO2
25 | 2 | > 100 | 60 | 1.78 | O=C(/C=C/C=C/c1ccc2c(c1)OCO2)Nc1ccccc1CO
6.25 | 2 | > 100 | 200 | 2.3 | O=C(/C=C/C=C/c1ccc2c(c1)OCO2)Nc1ccc(CO)cc1
25 | 2 | > 100 | 60 | 1.78 | CC(C)CCNC(=O)/C=C/C=C/c1ccc2c(c1)OCO2
50 | 0 | > 100 |  |  | CCCNC(=O)/C=C/C=C/c1ccc2c(c1)OCO2
 |  | 8 |  |  | O=C(O)c1cn(C2CC2)c2cc(N3CCNCC3)c(F)cc2c1=O
